Series [1] concerns the target T1, Protein deacetylase HDAC6 (Homo sapiens, UniProt Q9UBN7).
T1 sequence (Q9UBN7 whole entry): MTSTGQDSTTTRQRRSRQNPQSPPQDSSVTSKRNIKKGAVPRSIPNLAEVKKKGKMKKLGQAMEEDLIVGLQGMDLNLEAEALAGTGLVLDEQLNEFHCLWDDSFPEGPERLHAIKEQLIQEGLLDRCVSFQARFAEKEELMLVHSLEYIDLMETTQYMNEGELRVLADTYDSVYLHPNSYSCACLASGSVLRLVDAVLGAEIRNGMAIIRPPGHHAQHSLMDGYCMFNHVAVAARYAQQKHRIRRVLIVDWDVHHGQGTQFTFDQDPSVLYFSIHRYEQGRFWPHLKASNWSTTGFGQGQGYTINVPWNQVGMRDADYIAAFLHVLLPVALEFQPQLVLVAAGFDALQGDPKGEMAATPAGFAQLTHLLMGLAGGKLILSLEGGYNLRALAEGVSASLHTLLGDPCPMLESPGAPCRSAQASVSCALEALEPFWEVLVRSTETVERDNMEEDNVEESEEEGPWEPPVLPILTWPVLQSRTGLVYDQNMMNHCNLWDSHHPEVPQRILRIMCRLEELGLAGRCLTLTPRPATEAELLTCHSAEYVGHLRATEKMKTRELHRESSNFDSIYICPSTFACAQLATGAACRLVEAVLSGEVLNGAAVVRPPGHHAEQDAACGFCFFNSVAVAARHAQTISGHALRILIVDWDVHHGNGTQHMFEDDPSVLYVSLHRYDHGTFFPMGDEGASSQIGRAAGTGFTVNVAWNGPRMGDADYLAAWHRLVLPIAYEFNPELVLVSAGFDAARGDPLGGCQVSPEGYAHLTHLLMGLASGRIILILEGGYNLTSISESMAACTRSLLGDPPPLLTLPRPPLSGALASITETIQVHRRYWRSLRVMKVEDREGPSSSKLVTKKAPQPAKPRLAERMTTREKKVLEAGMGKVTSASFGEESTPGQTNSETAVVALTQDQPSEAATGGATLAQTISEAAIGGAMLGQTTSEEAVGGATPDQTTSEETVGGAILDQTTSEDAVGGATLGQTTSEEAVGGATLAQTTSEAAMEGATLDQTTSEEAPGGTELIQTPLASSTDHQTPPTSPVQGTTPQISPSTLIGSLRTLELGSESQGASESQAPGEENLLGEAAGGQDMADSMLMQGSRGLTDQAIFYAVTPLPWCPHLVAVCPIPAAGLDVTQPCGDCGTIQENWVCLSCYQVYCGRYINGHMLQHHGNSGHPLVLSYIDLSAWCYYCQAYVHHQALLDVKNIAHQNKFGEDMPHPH
The experiment in a line: Inhibition of human recombinant HDAC6 using ZMAL (Z-(Ac)Lys-AMC) as fluorogenic substrate incubated for 120 mins by microplate reader assay.

The target in series [2] is T2, Protein deacetylase HDAC6 (Homo sapiens) (UniProt Q9UBN7).
T2 sequence (whole entry): T1 sequence (Q9UBN7 whole entry)
The experiment in a line: Inhibition of HDAC6 in human NB-4 cells assessed as increase in acetylation of alpha-tubulin at 5 uM incubated for 30 hrs by western blot analysis. It is filed as cell-based. The procedure, abridged:
(§1)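 Whole lysates (35 μg) and acid-extracted histones (2 μg) run on SDS-PAGE and blotted for acetylated tubulin or acetyl-histone H3; GAPDH or H4 as loading controls.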
A general note: A western blot detects proteins with antibodies after separation by electrophoresis.

Series [3] has as its target T2, Protein deacetylase HDAC6 (Homo sapiens). The experiment in a line: Inhibition of HDAC6 in human U87 cells assessed as increase in acetylation of alpha-tubulin at 5 uM incubated for 30 hrs by western blot analysis. It is filed as cell-based. In a few lines: as §1
In a further series the target is Histone deacetylase 1 (Homo sapiens, UniProt Q13547). As to the kind of experiment: Inhibition of HDAC1 in human NB-4 cells assessed as increase in acetylation of histone H3 at 5 uM incubated for 30 hrs by western blot analysis. The format is cell-based. The procedure, abridged: as §1
Chain of Histone deacetylase 1 (Q13547 whole entry): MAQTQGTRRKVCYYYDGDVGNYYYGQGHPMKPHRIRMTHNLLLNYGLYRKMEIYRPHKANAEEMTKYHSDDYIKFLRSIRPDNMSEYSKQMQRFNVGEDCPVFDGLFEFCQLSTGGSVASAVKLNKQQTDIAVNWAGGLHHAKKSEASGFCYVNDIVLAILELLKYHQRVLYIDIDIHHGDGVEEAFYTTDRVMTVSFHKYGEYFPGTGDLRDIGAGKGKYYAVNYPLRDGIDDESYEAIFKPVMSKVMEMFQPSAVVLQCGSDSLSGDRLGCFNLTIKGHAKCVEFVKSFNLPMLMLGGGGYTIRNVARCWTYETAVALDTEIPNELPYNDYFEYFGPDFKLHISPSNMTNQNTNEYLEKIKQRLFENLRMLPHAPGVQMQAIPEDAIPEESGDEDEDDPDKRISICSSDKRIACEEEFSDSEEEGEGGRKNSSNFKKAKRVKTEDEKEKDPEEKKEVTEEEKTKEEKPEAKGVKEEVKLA
For series [4], the species on record is Homo sapiens. As to the kind of experiment: Inhibition of broncho-sphere formation in IPF patient derived human lung organoid assessed as inhibition of 3D organoid formation at 0.1 to 50 nM incubated for 14 days by Bright-field microscopy analysis. It is filed as functional. The note with it: dose 0.1-50 nM, time 14.0 day. In a few lines:
(§2)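 Airway basal cells from bronchial brushings of IPF patients, 10⁴ cells in Matrigel on transwell inserts with 1:1 BEGM/DMEM. Treated 14 days (1–50 nM per methods; 0.1–50 nM per legend), medium changed every 7 days.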

The next series has as its system Airway basal cell. As to the kind of experiment: Inhibition of spheroid count in IPF patient derived human Airway basal cell assessed as reduction in sphere count at 20 to 50 nM incubated for 14 days by Bright-field microscopy analysis. It is filed as functional, cell-based. To be noted: dose 20-50 nM, time 14.0 day. The procedure, abridged:
as §2

Series [5] can be described thus: Inhibition of spheroid count in IPF patient derived human Airway basal cell incubated for 14 days by Bright-field microscopy analysis. It is filed as functional, cell-based. The procedure, abridged:
as §2

Series [6] can be described thus: Inhibition of cell proliferation in IPF patient derived human Airway basal cell incubated for 14 days by MTT assay. It is filed as functional, cell-based. The note with it: 336 h. In a few lines:
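IPF patient airway basal cell 3D organoid cultures (10⁴ cells in Matrigel, 1:1 BEGM/DMEM) treated 14 days at 1–50 nM, medium changed weekly. Proliferation read by colorimetric MTT on day 14. Mean ± SEM of triplicates, n=3; repeated-measures ANOVA/Friedman test. Reported IC50 is the mean of the count-based and MTT-based IC50s.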

Series [7] relates to Heart. As to the kind of experiment: Cardiotoxicity in Langendorff-perfused Sprague-Dawley rat heart assessed as effect on RR time at 0.1 uM by ECG analysis (reference value: 257.2 +/-8.1 milliseconds). The format is toxicity, tissue-based.
Series [8] relates to Heart. As to the kind of experiment: Cardiotoxicity in Langendorff-perfused Sprague-Dawley rat heart assessed as effect on RR time at 1 uM by ECG analysis (reference value: 257.2 +/-8.1 milliseconds). The format is toxicity, tissue-based.
Series [9] relates to Heart. As to the kind of experiment: Cardiotoxicity in Langendorff-perfused Sprague-Dawley rat heart assessed as effect on RR time at 10 uM by ECG analysis (reference value: 257.2 +/-8.1 milliseconds). The format is toxicity, tissue-based.
Series [10] deals with Heart. As to the kind of experiment: Cardiotoxicity in Langendorff-perfused Sprague-Dawley rat heart assessed as effect on PQ interval time at 0.1 uM by ECG analysis (reference value: 43.6 +/-2.5 milliseconds). It is filed as toxicity, tissue-based.
For series [11], the system named is Heart. As to the kind of experiment: Cardiotoxicity in Langendorff-perfused Sprague-Dawley rat heart assessed as effect on PQ interval time at 10 uM by ECG analysis (reference value: 43.6 +/-2.5 milliseconds). The format is toxicity, tissue-based.
In series [12] the test system is Heart. The experiment in a line: Cardiotoxicity in Langendorff-perfused Sprague-Dawley rat heart assessed as effect on QRS interval time at 0.01 uM by ECG analysis (reference value: 15.2 +/-0.2 milliseconds). The format is toxicity, tissue-based.
Series [13] has as its system Heart. As to the kind of experiment: Cardiotoxicity in Langendorff-perfused Sprague-Dawley rat heart assessed as effect on QT interval time at 1 uM by ECG analysis (reference value: 76.2 +/-2.9 milliseconds). It is filed as toxicity, tissue-based.
Series [14] is filed under the species Homo sapiens. The experiment in a line: Antifibrotic activity in TGF-beta1-induced human Lung parenchyma assessed as inhibition of alpha-SMA mRNA expression at 4.1 uM incubated upto 7 days by qRT-PCR analysis. It is filed as functional. The note with it: time <= 7.0 day. In a few lines: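 Human lung parenchyma pieces (2 mm³) cultured in DMEM with TGF-β1 (10 ng/mL) plus compound at 0.41 or 4.1 μM or vehicle (0.1% DMSO). Tissue collected on day 7, homogenized, total RNA purified, then qRT-PCR for HDAC6, collagen I, collagen III, αSMA and fibronectin. Relative expression by the 2^-Ct method; n=3, paired t test.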

Each structure is given as a SMILES string. Activity calls are given as the source filed them. No cut-off for these calls is given here.

Broadly, the IC50 is the concentration that gives 50% inhibition. For `CN1CCC2(CC1)c1ccccc1N(Cc1ccc(C(=O)NO)cc1)C2c1ccccc1F` (racemic), the values for the IC50 in series [1], in series [5] and in series [6] were 28.5 nM, 6.38 nM and 0.16 nM, respectively. Moreover, the inhibition entry (in series [2]; in [3]; on Histone deacetylase 1; in the series on Airway basal cell) was “Active” in each case. The inhibition result in the series filed under Homo sapiens [4] was “Dose-Dependent Effect”.

Consider `CC1(C)c2ccccc2N(Cc2ccc(C(=O)NO)cc2)C1c1cccnc1` (racemic), for which the IC50 in series [1] was found to be 41.9 nM; in series [5], 7.31 nM; in [6], 7.31 nM. For the same compound, the Time with Heart [7] is listed as 253.7 ms; in the series with Heart [8], 257.7 ms; with Heart [9] it was 294.1 ms; with Heart [10] it was 44.6 ms; with Heart [11], 50.4 ms; in the series on Heart [12], 15.6 ms. The Time in the series with Heart [13] stood at 76.4 ms. Also, the inhibition entry (in series [2]; in [3]; in the series on Airway basal cell) was “Active” each time. Besides, on Histone deacetylase 1, the inhibition result is “inactive”. Also, the inhibition entry in the series listed under Homo sapiens [4] was “Dose-Dependent Effect”. Further, the result in the series listed under Homo sapiens [14] was Active.

The record behind these values is ChEMBL document CHEMBL5226322, “Harnessing the Role of HDAC6 in Idiopathic Pulmonary Fibrosis: Design, Synthesis, Structural Analysis, and Biological Evaluation of Potent Inhibitors” (J Med Chem, 2021).
